# TRPC4 block: inhibitors of mouse TRPC4 channel, primary screen, Fluo4 calcium, HEK293 TRPC4beta/mu-opioid cells; Short transient receptor potential channel 4 (Mus musculus), Q9QUQ5; DAMGO-evoked Fluo4 calcium flux; hits give low values; B-score at 10 µM; 300,000 tested, 0.39% active;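 active means B-score over 3 SD under the library average, no early fluorescence shift, positive overall ratio signal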
#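 System: stable TRPC4beta/mu-opioid receptor HEK293 cells; Dosing: single-point compound dosing; Measured by: Fluo4 Ca2+ flux fluorescence; Read-out basis: per-well B score of integrated baseline-normalized Fluo4 ratio.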
# TRPC4 act: activators of mouse TRPC4 channel, primary screen, Fluo4 calcium, HEK293 TRPC4beta/mu-opioid cells; AID 2237, 2010; Fluo4 calcium fluorescence; hits give high values; B-score at 10 µM; Short transient receptor potential channel 4 (Mus musculus), Q9QUQ5; 310,000 tested, 0.49% active;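 active means B-score above 5 SD of library B-scores, and initial fluorescence ratio not above library mean plus 5 SD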;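 further: positive B-score marks a calcium rise read as TRPC4 activation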
#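 Assay system – TRPC4beta and mu-opioid receptor HEK293 stable cells · Measured by – Fluo4 fluorescence, kinetic · Schedule – dye loading 45 min room temperature, 110 s kinetic read · Read-out – B-scored integrated calcium fluorescence ratio · Controls – buffer and maximal DAMGO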
# TRPC6 activator: mouse TRPC6 channel activators, primary screen, cell-based, HEK293, membrane potential dye; HEK293-TRPC6 membrane potential dye fluorescence; hits give high values; B-score at 10 µM; 310,000 tested, 0.13% active; AID 2550, 2010;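 active means B-score of the integrated fluorescence ratio above library mean plus 3 SD, and starting fluorescence ratio within library mean plus 5 SD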;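 further: higher score means more depolarization so channel activation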
# Target sequence (Q61143 whole entry, looked up): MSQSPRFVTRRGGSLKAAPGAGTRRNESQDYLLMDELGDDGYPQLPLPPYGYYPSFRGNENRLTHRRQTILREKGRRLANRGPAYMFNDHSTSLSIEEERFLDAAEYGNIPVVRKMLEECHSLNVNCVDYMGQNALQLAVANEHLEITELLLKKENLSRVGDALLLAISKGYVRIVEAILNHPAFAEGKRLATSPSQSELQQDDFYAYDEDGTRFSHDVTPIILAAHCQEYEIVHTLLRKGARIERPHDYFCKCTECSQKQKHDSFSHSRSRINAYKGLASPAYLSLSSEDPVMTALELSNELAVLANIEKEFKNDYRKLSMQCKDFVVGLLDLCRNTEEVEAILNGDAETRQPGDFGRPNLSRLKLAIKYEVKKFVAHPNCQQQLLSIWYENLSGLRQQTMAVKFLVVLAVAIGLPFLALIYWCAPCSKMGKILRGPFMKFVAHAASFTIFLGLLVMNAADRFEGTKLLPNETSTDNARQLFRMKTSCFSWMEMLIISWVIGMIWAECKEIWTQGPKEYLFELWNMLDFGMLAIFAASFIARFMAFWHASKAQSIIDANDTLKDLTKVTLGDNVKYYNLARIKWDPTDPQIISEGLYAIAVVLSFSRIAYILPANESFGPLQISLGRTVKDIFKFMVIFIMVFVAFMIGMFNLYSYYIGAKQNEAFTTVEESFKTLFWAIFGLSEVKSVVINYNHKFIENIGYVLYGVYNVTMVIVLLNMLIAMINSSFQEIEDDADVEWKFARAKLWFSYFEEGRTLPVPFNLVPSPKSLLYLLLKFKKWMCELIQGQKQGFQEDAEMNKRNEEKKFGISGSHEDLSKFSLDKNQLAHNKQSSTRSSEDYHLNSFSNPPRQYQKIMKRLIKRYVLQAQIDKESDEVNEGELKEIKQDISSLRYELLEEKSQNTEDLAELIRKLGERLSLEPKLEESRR
# TRPC6 inhibitor: mouse TRPC6 channel inhibitors, primary screen, cell-based, HEK293, membrane potential dye; Short transient receptor potential channel 6 (Mus musculus), Q61143; ACh-evoked depolarization; hits give low values; B-score at 10 µM; 310,000 tested, 1.1% active; AID 2553, 2010;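 active means B-score under library mean minus 3 SD, initial fluorescence not abnormally high, positive integrated signal ratio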;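 further: B-score derived from integrated fluorescence ratio over the kinetic read; more negative B-score means stronger inhibition of depolarization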
# TRPC4 potent: positive allosteric modulators of TRPC4, primary screen, cell-based, mouse TRPC4beta, HEK293 mu-opioid, Fluo-4 calcium; Short transient receptor potential channel 4 (Mus musculus), Q9QUQ5; DAMGO EC20, Fluo-4 Ca2+ flux; hits give high values; B-score at 10 µM; 310,000 tested, 0.42% active; AID 2227, 2009;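 active means B-score of calcium response area above 5 SD of library B-scores, with initial fluorescence ratio within 5 SD of library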
# Numbers stand for hits; 0 = inactive. Sampled rows, rich in hits. Any-hit rate of the full collection: about 2.3%.
SMILES,TRPC4 block,TRPC4 act,TRPC6 activator,TRPC6 inhibitor,TRPC4 potent
NC(=S)N/N=C/c1ccc(-c2cc(Cl)c(Cl)cc2Cl)o1,0,0,0,0,0
CCN(CC)CCCN1CC(O)=C(c2nc3ccccc3s2)C1=N,0,0,0,0,12
O=C(Cc1cccc2ccccc12)Nc1ccc(Br)cc1C(=O)O,-7,0,0,0,0
CC1CCCCN1S(=O)(=O)c1ccc(C(=O)Nc2sccc2C(N)=O)cc1 (stereo unspecified),0,0,0,0,11
CC1CN(C(=S)Nc2ccc(SC(F)F)cc2)CC(C)O1 (stereo unspecified),0,0,0,-6.55,0
CC(NC(=O)CCNC(=O)c1ccco1)c1ccccc1 (stereo unspecified),0,0,0,0,0
CCOc1ccc(NC(=O)CC2C(=O)N(CC)C(=S)N2CCN2CCOCC2)cc1 (stereo unspecified),0,0,0,0,0
CC12CCC(=O)N1C(C(=O)Nc1cc(C(F)(F)F)ccc1N1CCCCC1)CS2 (stereo unspecified),0,0,0,0,0
CN1CCN(S(=O)(=O)c2ccc(Cl)cc2)CC1,0,48,0,0,0
CC(C)c1ccccc1NC(=S)NN(Cc1ccccc1)c1ccccc1,0,0,0,0,27
COc1ccc(Cl)cc1NC(=O)CN(C)C(=O)c1cc2c(s1)CCC(C)C2 (stereo unspecified),0,0,0,0,0
OC(CNC1CCCc2ccccc21)COc1ccc2ccccc2c1 (stereo unspecified),0,101,0,0,0
CC1(C)CCN2CCC(C)(C)c3c(O)ccc1c32,0,0,0,0,0
O=C(Nc1ccc(Cl)c([N+](=O)[O-])c1)c1cnccn1,0,0,0,0,21
Cc1noc(C)c1COc1ccccc1C(=O)NC1CCC(C)CC1 (stereo unspecified),0,0,0,0,0
COC(=O)c1ccc(N2CCN(C)CC2)c(NC(=O)COc2ccccc2)c1,0,120,0,0,0
CN1CCN(/N=C/c2nc(-c3ccccc3)n3ccccc23)CC1,0,0,0,0,0
CCOc1ccc(N(C(=O)Cn2nnc3ccccc32)C(C(=O)NC(C)(C)CC)c2cccn2C)cc1 (stereo unspecified),0,0,0,0,0
O=C(COc1ccc(S(=O)(=O)N2CCCCC2)cc1Cl)N1CCOCC1,0,0,0,0,0
CCCOc1ccc(C(=O)NCC(c2cccs2)N(C)C)cc1OC (stereo unspecified),0,0,0,0,0
CN(C)c1ccc(CNCCC(Cc2ccccc2)c2ccco2)cc1 (stereo unspecified),0,46,0,0,0
Cn1c(=O)c(C=Nc2ccccc2)c(O)c2ccccc21,0,0,0,0,0
COC(=O)c1ccc(CSc2nc3ccccc3c(=O)n2CC(C)C)o1,-7,0,0,0,0
CSc1cccc(NC(=O)N2CCN(C)CC2)c1,0,0,0,0,28
Cc1ccc(OCCCc2c(C)n[nH]c2C)cc1,0,0,0,0,0
SMILES,TRPC4 block,TRPC4 act,TRPC6 activator,TRPC6 inhibitor,TRPC4 potent
CCOC(=O)C1(CCOc2ccccc2)CCN(Cc2ccc(CO)o2)CC1,0,0,0,0,0
COc1ccccc1N1CCN(c2cc(N3CCCC3)nc(C)n2)CC1,0,0,0,0,0
O=C1CC2(CCN(S(=O)(=O)c3ccccc3)CC2)Oc2ccccc21,0,0,0,0,50
CCOc1ncccc1C(=O)NNC(=O)c1ccc(NS(=O)(=O)c2cccs2)cc1,0,0,0,0,0
Cc1cccc(NC(=S)NCC(c2ccccc2)N(C)C)c1 (stereo unspecified),0,231,0,0,0
CC(=O)C(C(C)=O)c1cc(NS(=O)(=O)c2ccccc2)ccc1NS(=O)(=O)c1ccccc1,0,47,0,0,0
Cc1ccc(S(=O)(=O)N2CCN(c3cc4c(cc3[N+](=O)[O-])n(C)c(=O)n4C)CC2)cc1,0,0,0,0,15
C=CCNCCCCOc1cccc(Br)c1,0,0,0,0,13
Cc1ccccc1OCCCCCn1ccnc1,0,61,0,0,0
CCOC(=O)N1CCN(C(=O)c2cc3cc(F)ccc3[nH]2)CC1,0,0,0,0,0
COc1cccc(-c2nn(C)c3sc(C(=O)NCc4ccco4)cc23)c1,0,0,0,0,0
CCOc1ccc(CNCCNC(=O)c2nonc2N)cc1,0,0,0,0,0
O=S(=O)(/N=C(/Nc1cccc2ccccc12)c1ccccc1)c1ccc(Br)cc1,0,0,0,0,0
OCCCCNCc1cc(Br)ccc1OCc1ccccc1F,-7,0,0,0,0
CC(C)C(OC(=O)c1nsc(Cl)c1Cl)C(=O)NC1CCCCC1 (stereo unspecified),0,0,0,0,0
CC1CCN(Cc2c(O)ccc3c(=O)c(-c4nc5ccccc5s4)c(N)oc23)CC1,0,0,0,0,0
CCOC(=O)C1(CCOc2ccccc2)CCN(Cc2ccc(NC(C)=O)cc2)CC1,0,83,0,0,0
COc1ccc(S(=O)(=O)NCC(c2ccc(C)cc2)N2CCN(C)CC2)cc1 (stereo unspecified),0,0,0,0,0
NC(=S)N/N=C/c1ccc(Br)o1,0,0,0,0,10
O=C(COC(=O)c1cc2c(s1)CCCCC2)NC1CCS(=O)(=O)C1 (stereo unspecified),0,0,0,0,88
CCN(c1ccccc1)S(=O)(=O)c1cc([N+](=O)[O-])ccc1N,0,0,0,-5.58,0
COc1cc(C(C)=O)ccc1OCC(O)CN1CCN(c2c(C)cccc2C)CC1 (stereo unspecified),0,48,0,0,0
Cc1cc(OCCCCCNCCO)cc(C)c1Cl,0,0,0,0,0
Cc1cc([N+](=O)[O-])ccc1NCc1ccccc1,-7,0,0,0,0
Clc1cccc(OCCN2CCNCC2)c1,0,97,0,0,0

# From PubChem
